From PubChem BioAssay AID588578 (Sanford-Burnham Center for Chemical Genomics, 2011)
The source made the active and inactive calls.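 How the source made its calls: active means IC50 at or below 20 µM; inactive means the rest.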

Target: Bcl-2-like protein 1 (Homo sapiens) (UniProt Q07817)
Assay: displacement of Bim BH3 peptide from Bcl-XL – biochemical, fluorescence polarization, GST-Bcl-XL, FITC-Bim, selectivity assay for Bcl-B inhibitor project, SAR follow-up (AID 588578)
Outline: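 Assay system: Purified GST-Bcl-XL lacking C-terminal transmembrane region, E. coli-expressed | Reagent: FITC-Bim probe peptide | Dosing: Ten doses, twofold serial dilution | Timing: 20 min 4 °C preincubation, 10 min RT tracer binding | Read-out basis: IC50 from sigmoidal non-linear dose-response fit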

Sequence of Bcl-2-like protein 1 (Homo sapiens) (Q07817 whole entry, looked up): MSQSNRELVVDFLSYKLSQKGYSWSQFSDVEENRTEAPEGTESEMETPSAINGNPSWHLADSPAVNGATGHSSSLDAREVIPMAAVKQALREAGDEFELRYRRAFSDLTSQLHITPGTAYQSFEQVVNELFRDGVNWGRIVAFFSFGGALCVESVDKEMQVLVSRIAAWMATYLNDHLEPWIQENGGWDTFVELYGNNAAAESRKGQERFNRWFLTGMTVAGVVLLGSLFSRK

| Structure (SMILES) | IC50 |
| --- | --- |
| O=c1c2cnc3ncnn3c2ccn1CCc1cnc[nH]1 | > 20 µM (inactive) |
| O=c1c2ccccc2nc2n1C1(CCCC1)Cc1ccccc1-2 | > 20 µM (inactive) |
| O=c1c2c(nc3n1CCS3)-c1ccccc1CC21CCCCC1 | > 20 µM (inactive) |
| O=c1c2c(n3nnnc3n1-c1ccccc1)-c1ccccc1CC21CCCC1 | > 20 µM (inactive) |
| COc1ccc2c(c1)-c1c(c(=O)n(Cc3ccccc3)c3nncn13)C(C)(C)C2 | > 20 µM (inactive) |
| COc1ccc(Cn2c(=O)c3c(n4cnnc24)-c2cc(C)ccc2CC3(C)C)cc1 | > 20 µM (inactive) |
| O=c1[nH]c(CN2CCCC2)nc2c1C1(CCCC1)Cc1ccccc1-2 | > 20 µM (inactive) |
| Cc1ccc2c(c1)-c1c(c(=O)n(Cc3ccc(F)cc3)c3nnnn13)C1(CCCCC1)C2 | > 20 µM (inactive) |
| Cc1ccc2c(c1)-c1c(c(=O)n(Cc3ccccc3)c3nncn13)C1(CCCCC1)C2 | > 20 µM (inactive) |
| C=C(C)Cn1c(=O)c2c(n3nnnc13)-c1ccccc1CC21CCCC1 | > 20 µM (inactive) |
| O=c1c2c(n3nnnc3n1Cc1ccccc1)-c1ccccc1CC21CCCCC1 | > 20 µM (inactive) |
| O=c1c2c(-c3ccccc3)n3ncnc3nc2ccn1-c1ccccc1 | > 20 µM (inactive) |
| O=c1[nH]c(NCCCO)nc2c1C1(CCCCC1)Cc1ccccc1-2 | > 20 µM (inactive) |
| O=C1CC(c2ccc(F)cc2)CC2=C1C(c1cccc(Cl)c1)n1ncnc1N2 (stereo not drawn) | > 20 µM (inactive) |
| CC1(C)Cc2ccccc2-c2nc3nn[nH]n3c(=O)c21 | > 20 µM (inactive) |
| COc1ccc2c(c1)-c1c(c(=O)n(Cc3ccccc3)c3nnnn13)C(C)(C)C2 | > 20 µM (inactive) |
| O=c1c2c(n3nnnc3n1Cc1ccccc1)-c1cc(F)ccc1CC21CCCC1 | > 20 µM (inactive) |
| C=C(C)Cn1c(=O)c2c(n3cnnc13)-c1ccccc1CC21CCCC1 | > 20 µM (inactive) |
| COc1ccc2c(c1)-c1c(c(=O)n(Cc3ccc(Cl)cc3)c3nnnn13)C1(CCCC1)C2 | > 20 µM (inactive) |
| O=c1c2c(nc3[nH]ncn13)-c1ccccc1CC21CCCC1 | > 20 µM (inactive) |
| c1ccc(OCc2nc3c4c(ncn3n2)-c2ccccc2CC42CCCC2)cc1 | > 20 µM (inactive) |
| COc1ccc2c(c1)-c1c(c(=O)n(Cc3ccc(F)cc3)c3nnnn13)C(C)(C)C2 | > 20 µM (inactive) |
| Cc1ccc2c(c1)-c1c(c(=O)n(Cc3ccc(F)cc3)c3nncn13)C1(CCCCC1)C2 | > 20 µM (inactive) |
| O=C1CC(c2ccccc2F)c2c(n3ncnc3[nH]c2=O)N1 (stereo not drawn) | > 20 µM (inactive) |
| O=c1c2c(n3nnnc3n1Cc1ccc(Cl)cc1)-c1ccccc1CC21CCCC1 | > 20 µM (inactive) |
| O=c1c2cnc3nc(-c4ccccc4)nn3c2ccn1CCc1cnc[nH]1 | > 20 µM (inactive) |

Next, values leading:

| IC50 | Structure (SMILES) |
| --- | --- |
| > 20 µM (inactive) | COc1ccc(Cn2c(=O)c3c(n4nnnc24)-c2ccccc2CC32CCCC2)cc1 |
| > 20 µM (inactive) | O=c1c2c(n3nnnc3n1Cc1ccccc1)-c1ccccc1CC21CCCC1 |
| > 20 µM (inactive) | O=c1c2ccccc2nc2n1C1(CCCCC1)Cc1ccccc1-2 |
| > 20 µM (inactive) | Cn1c(=O)c2c(n3cnnc13)-c1ccccc1CC21CCCC1 |
| > 20 µM (inactive) | Cn1c(NCCO)nc2c(c1=O)C1(CCCCC1)Cc1ccccc1-2 |
| > 20 µM (inactive) | O=c1c2c(n3nnnc3n1Cc1ccc(F)cc1)-c1ccccc1CC21CCCC1 |
| > 20 µM (inactive) | O=c1c2c(n3cnnc3n1Cc1ccc(Cl)cc1)-c1ccccc1CC21CCCC1 |
| > 20 µM (inactive) | Cc1ccc2c(c1)-c1c(c(=O)n(Cc3ccccc3)c3nnnn13)C(C)(C)C2 |
| > 20 µM (inactive) | CC1CC(=O)C2=C(C1)Nc1ncnn1C2c1cccnc1 (stereo not drawn) |
| > 20 µM (inactive) | O=c1c2c(n3cnnc3n1Cc1ccccc1)-c1ccccc1CC21CCCCC1 |
| > 20 µM (inactive) | COc1ccc2c(c1)-c1c(c(=O)n(Cc3ccc(Cl)cc3)c3nncn13)C(C)(C)C2 |
| > 20 µM (inactive) | COc1ccc2c(c1)-c1c(c(=O)n(Cc3ccccc3)c3nnnn13)C1(CCCC1)C2 |
| > 20 µM (inactive) | COc1ccc2c(c1)-c1c(c(=O)n(Cc3ccc(Cl)cc3)c3nncn13)C1(CCCC1)C2 |
| > 20 µM (inactive) | Cc1ccc2c(c1)-c1c(c(=O)n(Cc3ccc(Cl)cc3)c3nncn13)C1(CCCCC1)C2 |
| > 20 µM (inactive) | CC1(C)CC(n2c(=S)[nH]c3c(c2=O)C2(CCCC2)Cc2ccccc2-3)CCO1 (stereo not drawn) |
| > 20 µM (inactive) | COc1ccc(Cn2c(=O)c3c(n4nnnc24)-c2cc(C)ccc2CC3(C)C)cc1 |

| IC50 | Structure (SMILES) |
| --- | --- |
| > 20 µM (inactive) | O=c1c2c(n3cnnc3n1Cc1ccccc1)-c1ccccc1CC21CCCC1 |
| > 20 µM (inactive) | Cn1c(=S)[nH]c2c(c1=O)C1(CCCCC1)Cc1ccccc1-2 |
| > 20 µM (inactive) | CC1(C)Cc2ccccc2-c2c1c(=O)n(Cc1ccccc1)c1nnnn21 |
| > 20 µM (inactive) | O=c1c2c(n3nnnc3n1Cc1ccccc1)-c1cc(F)ccc1CC21CCCCC1 |
| > 20 µM (inactive) | CC1(C)Cc2ccccc2-c2c1c(=O)n(Cc1ccccc1)c1nncn21 |
| > 20 µM (inactive) | O=c1[nH]c(CN2CCOCC2)nc2c1C1(CCCC1)Cc1ccccc1-2 |
| > 20 µM (inactive) | COc1ccc2c(c1)-c1c(c(=O)n(Cc3ccc(F)cc3)c3nncn13)C(C)(C)C2 |
| > 20 µM (inactive) | O=c1c2c(n3cnnc3n1C1CCCCC1)-c1ccccc1CC21CCCCC1 |
| > 20 µM (inactive) | COc1ccc2c(c1)-c1c(c(=O)n(Cc3ccc(Cl)cc3)c3nnnn13)C(C)(C)C2 |
| > 20 µM (inactive) | Cc1ccc2c(c1)-c1c(c(=O)n(Cc3ccccc3)c3nnnn13)C1(CCCCC1)C2 |
| > 20 µM (inactive) | Cc1ccc2c(c1)-c1c(c(=O)n(Cc3ccc(Cl)cc3)c3nnnn13)C1(CCCCC1)C2 |
| > 20 µM (inactive) | O=c1c2c(nc3[nH]ncn13)-c1ccccc1CC21CCCCC1 |
| > 20 µM (inactive) | Cc1ccc2c(c1)-c1c(c(=O)n(Cc3ccccc3)c3nncn13)C(C)(C)C2 |
| > 20 µM (inactive) | COc1ccc2c(c1)-c1c(c(=O)n(Cc3ccccc3)c3nncn13)C1(CCCC1)C2 |
| > 20 µM (inactive) | O=C1CCCC2=C1C(c1cc(Br)ccc1F)n1ncnc1N2 (stereo not drawn) |
| > 20 µM (inactive) | O=c1c2c(-c3ccccc3)n3ncnc3nc2ccn1-n1cnnc1 |
